Measured values from ChEMBL document CHEMBL3085679, “Combining in silico and biophysical methods for the development of Pseudomonas aeruginosa quorum sensing inhibitors: an alternative approach for structure-based drug design” (J Med Chem, 2013).
Activity calls are given as the source filed them. No cut-off for these calls is given here.

How the values were obtained:
[1] = Inhibition of Pseudomonas aeruginosa recombinant His6-tagged PqsD expressed in Escherichia coli BL21(lambda DE3) assessed as anthraniloyl-CoA and beta-ketodecanoic acid conversion to heptyl-4-hydroxyquinoline preincubated for 10 mins prior to substrate addition by LC-MS/MS analysis
How it was run: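 HHQ formation from anthraniloyl-CoA and β-ketodecanoic acid by purified PqsD (0.1 µM) in 0.05 M MOPS pH 7.0, 0.005% Triton X-100, 0.5% final DMSO; 10 min preincubation with inhibitor at 37 °C, started with anthraniloyl-CoA (5 µM final) and β-ketodecanoic acid (70 µM final); HHQ quantified by LC-MS, DMSO control set to 100%; triplicates.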

Pseudomonas aeruginosa [2] = experiment: Inhibition of anthraniloyl coenzyme A binding to Pseudomonas aeruginosa recombinant His6-tagged PqsD ACoA-channel expressed in Escherichia coli BL21(lambda DE3) by SPR analysis
Pseudomonas aeruginosa [3] = experiment: Competitive binding affinity to Pseudomonas aeruginosa recombinant His6-tagged PqsD ACoA-channel expressed in Escherichia coli BL21(lambda DE3) at 100 uM by SPR analysis in presence of (2-nitrophenyl)(phenyl)methanol
How it was run: (§1)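 SPR competition: amine-coupled PqsD on CMD500M chip preincubated by adding competitor (100 µM) to running buffer (50 mM MOPS pH 8.0, 150 mM NaCl, 5% DMSO, 0.1% Triton X-100), flushed at 50 µL/min until stable; test compounds (100 µM) then injected twice at 10 µL/min, 120 s association, 300 s dissociation.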

Pseudomonas aeruginosa [4] = experiment: Competitive binding affinity to Pseudomonas aeruginosa recombinant His6-tagged PqsD ACoA-channel expressed in Escherichia coli BL21(lambda DE3) at 100 uM by SPR analysis in presence of (2-nitrophenyl)methanol; how it was run: as §1
Pseudomonas aeruginosa [5] = experiment: Binding affinity to Pseudomonas aeruginosa recombinant His6-tagged PqsD expressed in Escherichia coli BL21(lambda DE3) at 100 uM by SPR analysis
How it was run: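 SPR: wild-type or R223A mutant PqsD amine-coupled to CMD500M chip (5000-6000 RU) at 12 °C; running buffer 50 mM MOPS pH 8.0, 150 mM NaCl, 5% DMSO, 0.1% Triton X-100; compounds at 100 µM final injected twice, 120 s association, 300 s dissociation, 50 µL/min; double referencing with blanks and DMSO calibration.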

[6] = Binding affinity to Pseudomonas aeruginosa recombinant His6-tagged PqsD expressed in Escherichia coli BL21(lambda DE3) measured every 180 seconds by isothermal titration calorimetric analysis
How it was run: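 ITC at 25 °C in PBS pH 7.4, 10% glycerol, 5% DMSO; 100 µM His6-PqsD in cell titrated with 2 µL injections of 1.0 mM ligand every 180 s; ligand diluted 1:20 from 20 mM DMSO stock; protein quantified by A280 (ε 17,780 M−1 cm−1); stoichiometry and KD fitted.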

Escherichia coli = experiment: Inhibition of Escherichia coli RNA polymerase at 200 uM preincubated for 10 mins prior to DNA template and NTPs addition measured after 10 mins by [5,6-3H]-UTP incorporation assay relative to control
How it was run: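 E. coli RNA polymerase holoenzyme (1 unit) in 40 mM Tris-HCl pH 7.5, 150 mM KCl, 10 mM MgCl2, 10 mM DTT, 0.1% CHAPS, RNase inhibitor, 2% final DMSO; preincubated with compound 10 min at 25 °C; started with plasmid DNA template plus 400 µM ATP/CTP/GTP, 100 µM UTP and [5,6-3H]-UTP, 10 min at 37 °C; TCA-precipitated RNA counted by scintillation.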

Pseudomonas aeruginosa [7] = experiment: Binding affinity to Pseudomonas aeruginosa recombinant His6-tagged PqsD ACoA-channel expressed in Escherichia coli BL21(lambda DE3) at 25 uM after 30 mins by LC-ESI-MS analysis
How it was run: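 PqsD (25 µM) preincubated 30 min at 37 °C with compound (25 µM) in 0.05 M Tris-HCl pH 8.0, 0.5% DMSO; DTT added, then reversed-phase HPLC (C8, water/acetonitrile with 0.05% TFA gradient, 45 °C) coupled to ESI high-resolution TOF MS to detect intact protein–inhibitor adduct mass.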

Pseudomonas aeruginosa [8] = experiment: Binding affinity to tryptically digested Pseudomonas aeruginosa recombinant His6-tagged PqsD ACoA-channel expressed in Escherichia coli BL21(lambda DE3) at 10 uM after 60 mins by MALDI-TOF-MS analysis
How it was run: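 PqsD (10 µM) and compound (10 µM) preincubated 60 min at 37 °C in 0.05 M MOPS pH 7.0, 0.005% Triton X-100, 0.5% DMSO; buffer exchanged to 0.05 M NH4HCO3 pH 8.1 by diafiltration, trypsin digestion overnight, DTT added; peptides analysed by MALDI-TOF in positive reflector mode, tracking the Cys112-containing fragment.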

Pseudomonas aeruginosa [9] = experiment: Competitive binding affinity to Pseudomonas aeruginosa recombinant His6-tagged PqsD ACoA-channel expressed in Escherichia coli BL21(lambda DE3) at 1 mM by saturation transfer difference NMR analysis in presence of (2-nitrophenyl)(phenyl)methanol
Pseudomonas aeruginosa [10] = experiment: Binding affinity to Pseudomonas aeruginosa recombinant His6-tagged PqsD R223A mutant expressed in Escherichia coli BL21(lambda DE3) at 100 uM by SPR analysis
How it was run: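 Recombinant His6-PqsD R223A (E. coli BL21(λDE3), Ni-NTA purified) amine-coupled to CMD500M chip at 5000-6000 RU. Compounds diluted from 10 mM DMSO stock to 100 µM final in running buffer (50 mM MOPS pH 8.0, 150 mM NaCl, 5% DMSO, 0.1% Triton X-100). Run at 12 °C, 50 µL/min. Each compound injected twice, 120 s association, 300 s dissociation. Data double-referenced against blanks and DMSO calibration.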

SMILES | IC50 [1] [µM] | Activity (Pseudomonas aeruginosa [3]) | further results
COc1ccc(-c2cc(NC(=O)NCC(=O)O)c(C(=O)O)s2)cc1 | 7 | – | –
COc1ccc(-c2cc(NC(=O)NC(C)(C)C(=O)O)c(C(=O)O)s2)cc1 | 56 | – | –
COc1ccc(-c2cc(NC(=O)NCCC(=O)O)c(C(=O)O)s2)cc1 | 37 | – | –
COc1ccc(-c2cc(NC(=O)NCCc3ccccc3)c(C(=O)O)s2)cc1 | 58 | – | –
COc1ccc(-c2cc(NC(=O)N[C@H](C)C(=O)O)c(C(=O)O)s2)cc1 | 54 | – | –
NC(=O)Nc1cc(-c2ccc(Oc3ccccc3)cc2)sc1C(=O)O | 20 | Active | Activity (Pseudomonas aeruginosa [4]): Active; Activity (Pseudomonas aeruginosa [5]): Active
COc1ccc(-c2cc(NC(=O)N[C@H](Cc3ccccc3)C(=O)O)c(C(=O)O)s2)cc1 | 26 | – | –
COc1ccc(-c2cc(NC(N)=O)c(C(=O)O)s2)cc1 | 170 | Active | RU (Pseudomonas aeruginosa [5]): 25; RU (Pseudomonas aeruginosa [10]): 6

Stronger by IC50 [1], values ahead:

IC50 [1] [µM] | Activity (Pseudomonas aeruginosa [3]) | SMILES | further results
6 | Active | CCN(Cc1ccccc1)C(=O)Nc1cc(-c2ccc(OC)cc2)sc1C(=O)O | inhibition (Pseudomonas aeruginosa [2]): Active; Activity (Pseudomonas aeruginosa [4]): inactive; Activity (Pseudomonas aeruginosa [5]): Active; Kd [6]: 6.3 µM
2 | – | COc1ccc(-c2cc(NC(=O)N[C@@H](C)C(=O)O)c(C(=O)O)s2)cc1 | inhibition (Escherichia coli): 10%
2 | – | O=C(CCl)Nc1ccc(-c2cc(NC(=O)N[C@@H](Cc3ccccc3)C(=O)O)c(C(=O)O)s2)cc1 | Activity (Pseudomonas aeruginosa [7]): Active; Activity (Pseudomonas aeruginosa [8]): Active
0.5 | Active | COc1ccc(-c2cc(NC(=O)N[C@@H](Cc3ccccc3)C(=O)O)c(C(=O)O)s2)cc1 | Activity (Pseudomonas aeruginosa [9]): Active; inhibition (Escherichia coli): 10%
